Source: ChEMBL document CHEMBL5058577, “EUbOPEN Chemogenomics Library 2 (Multiplex)” (2022)

System: Fibroblast
Experiment: Multiplex assay against human fibroblast
Assay type: toxicity, cell-based
Method in brief: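 With compound added, live cells were imaged on a CQ1 microscope at 37°C and 5% CO2; staining with Hoechst33342, BioTracker Green Microtubule Cytoskeleton Dye, MitoTracker Red and Annexin V Alexa Fluor 680 had been done at seeding. The CellPathfinder machine-learning gating scheme split cells into Hoechst high-intensity objects or normal cells, normal cells into healthy, pyknosed or fragmented nuclei, and pyknosed cells into mitotic or apoptotic. The tubulin, mitochondrial-mass and membrane-permeability phenotypes are per cents of healthy-nucleus cells.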

[1] = 12 h, 1 µM, compound concentration 1 uM, replicate 1
[2] = 12 h, 1 µM, compound concentration 1 uM, replicate 2
[3] = 12 h, 10 µM, compound concentration 10 uM, replicate 1
[4] = 12 h, 10 µM, compound concentration 10 uM, replicate 2
[5] = 24 h, 1 µM, compound concentration 1 uM, replicate 1
[6] = 24 h, 1 µM, compound concentration 1 uM, replicate 2
[7] = 24 h, 10 µM, compound concentration 10 uM, replicate 1
[8] = 24 h, 10 µM, compound concentration 10 uM, replicate 2
[9] = 48 h, 1 µM, compound concentration 1 uM, replicate 1
[10] = 48 h, 1 µM, compound concentration 1 uM, replicate 2
[11] = 48 h, 10 µM, compound concentration 10 uM, replicate 1
[12] = 48 h, 10 µM, compound concentration 10 uM, replicate 2

Which “Population Apoptotic (%)” value [1] does the source give for Cc1sc2c(c1C)C(c1ccc(Cl)cc1)=N[C@@H](CC(=O)NCCCCCCCCNC(=O)COc1cccc3c1C(=O)N(C1CCC(=O)NC1=O)C3=O)c1nnc(C)n1-2 (some centres not stated) here?
The value was 57%.

And the “Population Fragmented Nuclei (%)” value [1]?
Its value is 10%.

And the “Population Healthy Nuclei (%)” value [1]?
The value was 72%.

What about the “Population Hoechst High Intensity Objects (%)” value [1] of the same compound?
The value was 3%.

And the “Population Membrane Permeable-Phenotype (%)” value [1]?
The value was 1%.

And the “Population Mitochondria Different-Phenotype (%)” value [1]?
Its value is 4%.

What about the “Population Mitotic Cells (%)” value [1] of the same compound?
Its value is 42%.

And the “Population Normal (%)” value [1]?
The value was 96%.

What about the “Population Pyknosed Nuclei (%)” value [1] of the same compound?
Its value is 16%.

And the “Population Tubulin-Different-Phenotype (%)” value [1]?
The value was 25%.

What about the “Total Cell Count” value [1] of the same compound?
The value was 118.

And the “Population Apoptotic (%)” value [2]?
Its value is 42%.

And the “Population Fragmented Nuclei (%)” value [2]?
Its value is 34%.

And the “Population Healthy Nuclei (%)” value [2]?
Its value is 34%.

What about the “Population Hoechst High Intensity Objects (%)” value [2] of the same compound?
The value was 6%.

What about the “Population Membrane Permeable-Phenotype (%)” value [2] of the same compound?
Its value is 23%.

What about the “Population Mitochondria Different-Phenotype (%)” value [2] of the same compound?
Its value is 23%.

And the “Population Mitotic Cells (%)” value [2]?
The value was 57%.

And the “Population Normal (%)” value [2]?
The value was 93%.

And the “Population Pyknosed Nuclei (%)” value [2]?
Its value is 31%.

And the “Population Tubulin-Different-Phenotype (%)” value [2]?
Its value is 66%.

And the “Total Cell Count” value [2]?
The value was 94.

And the “Population Apoptotic (%)” value [3]?
The value was 54%.

And the “Population Fragmented Nuclei (%)” value [3]?
The value was 13%.

What about the “Population Healthy Nuclei (%)” value [3] of the same compound?
The value was 56%.

And the “Population Hoechst High Intensity Objects (%)” value [3]?
The value was 11%.

What about the “Population Membrane Permeable-Phenotype (%)” value [3] of the same compound?
Its value is 1%.

What about the “Population Mitochondria Different-Phenotype (%)” value [3] of the same compound?
Its value is 19%.

And the “Population Mitotic Cells (%)” value [3]?
Its value is 45%.

And the “Population Normal (%)” value [3]?
Its value is 88%.

And the “Population Pyknosed Nuclei (%)” value [3]?
The value was 30%.

And the “Population Tubulin-Different-Phenotype (%)” value [3]?
The value was 50%.

What about the “Total Cell Count” value [3] of the same compound?
The value was 171.

And the “Population Apoptotic (%)” value [4]?
The value was 44%.

What about the “Population Fragmented Nuclei (%)” value [4] of the same compound?
Its value is 27%.

What about the “Population Healthy Nuclei (%)” value [4] of the same compound?
Its value is 27%.

What about the “Population Hoechst High Intensity Objects (%)” value [4] of the same compound?
The value was 17%.

What about the “Population Membrane Permeable-Phenotype (%)” value [4] of the same compound?
The value was 7%.

What about the “Population Mitochondria Different-Phenotype (%)” value [4] of the same compound?
The value was 26%.

What about the “Population Mitotic Cells (%)” value [4] of the same compound?
The value was 55%.

And the “Population Normal (%)” value [4]?
The value was 82%.

And the “Population Pyknosed Nuclei (%)” value [4]?
The value was 45%.

And the “Population Tubulin-Different-Phenotype (%)” value [4]?
The value was 69%.

What about the “Total Cell Count” value [4] of the same compound?
Its value is 115.

What about the “Population Apoptotic (%)” value [5] of the same compound?
The value was 56%.

And the “Population Fragmented Nuclei (%)” value [5]?
Its value is 20%.

And the “Population Healthy Nuclei (%)” value [5]?
Its value is 53%.

And the “Population Hoechst High Intensity Objects (%)” value [5]?
Its value is 10%.

And the “Population Membrane Permeable-Phenotype (%)” value [5]?
Its value is 3%.

What about the “Population Mitochondria Different-Phenotype (%)” value [5] of the same compound?
Its value is 3%.

What about the “Population Mitotic Cells (%)” value [5] of the same compound?
The value was 44%.

What about the “Population Normal (%)” value [5] of the same compound?
Its value is 89%.

What about the “Population Pyknosed Nuclei (%)” value [5] of the same compound?
Its value is 26%.

And the “Population Tubulin-Different-Phenotype (%)” value [5]?
Its value is 25%.

And the “Total Cell Count” value [5]?
The value was 107.

What about the “Population Apoptotic (%)” value [6] of the same compound?
The value was 65%.

And the “Population Fragmented Nuclei (%)” value [6]?
The value was 41%.

What about the “Population Healthy Nuclei (%)” value [6] of the same compound?
The value was 32%.

And the “Population Hoechst High Intensity Objects (%)” value [6]?
The value was 3%.

What about the “Population Membrane Permeable-Phenotype (%)” value [6] of the same compound?
The value was 16%.

What about the “Population Mitochondria Different-Phenotype (%)” value [6] of the same compound?
The value was 20%.

And the “Population Mitotic Cells (%)” value [6]?
Its value is 35%.

What about the “Population Normal (%)” value [6] of the same compound?
The value was 96%.

What about the “Population Pyknosed Nuclei (%)” value [6] of the same compound?
Its value is 25%.

What about the “Population Tubulin-Different-Phenotype (%)” value [6] of the same compound?
The value was 72%.

What about the “Total Cell Count” value [6] of the same compound?
Its value is 80.

And the “Population Apoptotic (%)” value [7]?
Its value is 67%.

And the “Population Fragmented Nuclei (%)” value [7]?
The value was 20%.

And the “Population Healthy Nuclei (%)” value [7]?
The value was 38%.

What about the “Population Hoechst High Intensity Objects (%)” value [7] of the same compound?
The value was 13%.

What about the “Population Membrane Permeable-Phenotype (%)” value [7] of the same compound?
Its value is 3%.

And the “Population Mitochondria Different-Phenotype (%)” value [7]?
The value was 9%.

What about the “Population Mitotic Cells (%)” value [7] of the same compound?
The value was 32%.

And the “Population Normal (%)” value [7]?
Its value is 86%.

And the “Population Pyknosed Nuclei (%)” value [7]?
The value was 41%.

What about the “Population Tubulin-Different-Phenotype (%)” value [7] of the same compound?
Its value is 47%.

And the “Total Cell Count” value [7]?
The value was 154.

What about the “Population Apoptotic (%)” value [8] of the same compound?
The value was 44%.

What about the “Population Fragmented Nuclei (%)” value [8] of the same compound?
The value was 25%.

What about the “Population Healthy Nuclei (%)” value [8] of the same compound?
The value was 32%.

What about the “Population Hoechst High Intensity Objects (%)” value [8] of the same compound?
The value was 12%.

What about the “Population Membrane Permeable-Phenotype (%)” value [8] of the same compound?
Its value is 17%.

What about the “Population Mitochondria Different-Phenotype (%)” value [8] of the same compound?
Its value is 20%.

What about the “Population Mitotic Cells (%)” value [8] of the same compound?
The value was 55%.

What about the “Population Normal (%)” value [8] of the same compound?
Its value is 87%.

What about the “Population Pyknosed Nuclei (%)” value [8] of the same compound?
Its value is 42%.

And the “Population Tubulin-Different-Phenotype (%)” value [8]?
The value was 68%.

What about the “Total Cell Count” value [8] of the same compound?
The value was 103.

What about the “Population Apoptotic (%)” value [9] of the same compound?
The value was 88%.

And the “Population Fragmented Nuclei (%)” value [9]?
Its value is 41%.

And the “Population Healthy Nuclei (%)” value [9]?
The value was 24%.

And the “Population Hoechst High Intensity Objects (%)” value [9]?
The value was 27%.

What about the “Population Membrane Permeable-Phenotype (%)” value [9] of the same compound?
Its value is 0%.

What about the “Population Mitochondria Different-Phenotype (%)” value [9] of the same compound?
The value was 0%.

What about the “Population Mitotic Cells (%)” value [9] of the same compound?
The value was 12%.

What about the “Population Normal (%)” value [9] of the same compound?
The value was 72%.

And the “Population Pyknosed Nuclei (%)” value [9]?
Its value is 33%.

And the “Population Tubulin-Different-Phenotype (%)” value [9]?
The value was 33%.

What about the “Total Cell Count” value [9] of the same compound?
Its value is 102.

And the “Population Apoptotic (%)” value [10]?
Its value is 93%.

What about the “Population Fragmented Nuclei (%)” value [10] of the same compound?
The value was 42%.

What about the “Population Healthy Nuclei (%)” value [10] of the same compound?
Its value is 37%.

And the “Population Hoechst High Intensity Objects (%)” value [10]?
The value was 8%.

And the “Population Membrane Permeable-Phenotype (%)” value [10]?
The value was 27%.

What about the “Population Mitochondria Different-Phenotype (%)” value [10] of the same compound?
The value was 20%.

And the “Population Mitotic Cells (%)” value [10]?
Its value is 6%.

And the “Population Normal (%)” value [10]?
Its value is 91%.

What about the “Population Pyknosed Nuclei (%)” value [10] of the same compound?
The value was 20%.

And the “Population Tubulin-Different-Phenotype (%)” value [10]?
The value was 82%.

What about the “Total Cell Count” value [10] of the same compound?
The value was 85.

And the “Population Apoptotic (%)” value [11]?
Its value is 86%.

What about the “Population Fragmented Nuclei (%)” value [11] of the same compound?
Its value is 40%.

And the “Population Healthy Nuclei (%)” value [11]?
The value was 20%.

What about the “Population Hoechst High Intensity Objects (%)” value [11] of the same compound?
The value was 38%.

And the “Population Membrane Permeable-Phenotype (%)” value [11]?
Its value is 5%.

And the “Population Mitochondria Different-Phenotype (%)” value [11]?
The value was 10%.

What about the “Population Mitotic Cells (%)” value [11] of the same compound?
The value was 13%.

What about the “Population Normal (%)” value [11] of the same compound?
Its value is 61%.

And the “Population Pyknosed Nuclei (%)” value [11]?
Its value is 38%.

And the “Population Tubulin-Different-Phenotype (%)” value [11]?
Its value is 55%.

What about the “Total Cell Count” value [11] of the same compound?
Its value is 156.

And the “Population Apoptotic (%)” value [12]?
The value was 57%.

And the “Population Fragmented Nuclei (%)” value [12]?
Its value is 38%.

And the “Population Healthy Nuclei (%)” value [12]?
Its value is 38%.

What about the “Population Hoechst High Intensity Objects (%)” value [12] of the same compound?
Its value is 15%.

What about the “Population Membrane Permeable-Phenotype (%)” value [12] of the same compound?
Its value is 14%.

And the “Population Mitochondria Different-Phenotype (%)” value [12]?
The value was 14%.

What about the “Population Mitotic Cells (%)” value [12] of the same compound?
The value was 42%.

And the “Population Normal (%)” value [12]?
Its value is 84%.

And the “Population Pyknosed Nuclei (%)” value [12]?
The value was 23%.

What about the “Population Tubulin-Different-Phenotype (%)” value [12] of the same compound?
Its value is 80%.

And the “Total Cell Count” value [12]?
The value was 108.
